This note sets out measurements from ChEMBL document CHEMBL1143812, “A novel bis-tetrahydrofuranylurethane-containing nonpeptidic protease inhibitor (PI), GRL-98065, is potent against multiple-PI-resistant human immunodeficiency virus in vitro” (Antimicrob Agents Chemother, 2007).

Molecules are shown by their SMILES. pEC50: −log10 of the molar value.

The subject of series [1] is Human immunodeficiency virus 1. Nature of the series: Antiviral activity against HIV1 GRL98065p20 in MT4 cells assessed as inhibition of p24 Gag protein expression by MTT assay. Type of series: functional, organism-based. The conditions noted are these: Human immunodeficiency virus 1, MT4. The method, boiled down:
(§1)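 MT-4 cells (10^5/ml) infected with 100 TCID50s of wild-type or PI-resistant NL4-3 virus and incubated at 37°C with or without graded drug concentrations. On day 7, supernatant p24 Gag was measured by chemiluminescent enzyme immunoassay. […] Assays were run in duplicate or triplicate.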

Series [2] relates to Human immunodeficiency virus 1. Nature of the series: Antiviral activity against HIV1 GRL98065p30 in MT4 cells assessed as inhibition of p24 Gag protein expression by MTT assay. Type of series: functional, organism-based. The settings on record: Human immunodeficiency virus 1, MT4. The procedure, abridged: as §1
(Tetrazolium dyes change colour on reduction, which living cells bring about.)

Series [3] has as its system Human immunodeficiency virus 1. Nature of the series: Antiviral activity against HIV1 92UG029 X4 subtype A in phytohemagglutininin-activated PBMCs assessed as inhibition of p24 Gag protein expression by MTT assay. Type of series: functional, organism-based. The method, boiled down:
(§2)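 PHA-activated PBMCs (10^6/ml) infected with 50 TCID50s of each isolate and cultured with or without drug in 10-fold serial dilutions. The read-out was supernatant p24 Gag by chemiluminescent enzyme immunoassay. […] Assays were run in duplicate or triplicate, with one donor per experiment and three donors in total.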

Series [4] concerns Human immunodeficiency virus 1. Description: Antiviral activity against HIV1 92UG037 subtype A R5 in phytohemagglutininin-activated PBMCs assessed as inhibition of p24 Gag protein expression by MTT assay. Type of series: functional, organism-based. The procedure, abridged: as §2
Series [5] has as its system Human immunodeficiency virus 1. Nature of the series: Antiviral activity against HIV1 97ZA003 R5 subtype C in phytohemagglutininin-activated PBMCs assessed as inhibition of p24 Gag protein expression by MTT assay. The series is classed as functional, organism-based. The procedure, abridged:
as §2

In series [6] the test system is Human immunodeficiency virus 1. Description: Antiviral activity against HIV1 92TH019 R5 subtype E in phytohemagglutininin-activated PBMCs assessed as inhibition of p24 Gag protein expression by MTT assay. Type of series: functional, organism-based. The procedure, abridged:
as §2

Series [7] has as its system Human immunodeficiency virus 1. Description: Antiviral activity against HIV1 LAI in MT2 cells assessed as inhibition of p24 Gag protein expression by MTT assay. Type of series: functional, organism-based. The settings on record: Human immunodeficiency virus 1, LAI. The method, boiled down:
(§3)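 MT-2 cells (2 × 10^4/ml) were infected with 100 TCID50s of the HIV-1LAI, HIV-2EHO or HIV-2ROD strain. They were cultured with serial drug concentrations at 37°C for 7 days. MTT was then added for 4 h at 37°C, formazan was dissolved in acidified isopropanol with 4% Triton X-100, and optical density was read. EC50 is the mean of three independent experiments, each run in duplicate.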

Series [8] has as its system Human immunodeficiency virus 2. Nature of the series: Antiviral activity against HIV2 EHO in MT2 cells assessed as inhibition of p24 Gag protein expression by MTT assay. Type of series: functional, organism-based. The conditions noted are these: Human immunodeficiency virus 2, EHO. The method, boiled down:
as §3

For series [9], the system named is Human immunodeficiency virus 2. Nature of the series: Antiviral activity against HIV2 ROD in MT2 cells assessed as inhibition of p24 Gag protein expression by MTT assay. The series is classed as functional, organism-based. The conditions noted are these: Human immunodeficiency virus 2, ROD. The procedure, abridged:
as §3

Series [10] concerns Human immunodeficiency virus 1. Description: Antiviral activity against HIV1 NL4-3 in MT4 cells by MTT assay. The series is classed as functional, organism-based. The conditions noted are these: Human immunodeficiency virus 1, NL4-3, MT4.
For series [11], the system named is Human immunodeficiency virus 1. Nature of the series: Antiviral activity against ritonavir-resistant HIV1 in MT4 cells assessed as inhibition of p24 Gag protein expression by MTT assay. Type of series: functional, organism-based. The conditions noted are these: Human immunodeficiency virus 1, MT4. The procedure, abridged: as §1
The subject of series [12] is Human immunodeficiency virus 1. Nature of the series: Antiviral activity against idinavir-resistant HIV1 in MT4 cells assessed as inhibition of p24 Gag protein expression by MTT assay. The series is classed as functional, organism-based. The settings on record: Human immunodeficiency virus 1, MT4. The method, boiled down:
as §1

Series [13] concerns Human immunodeficiency virus 1. Nature of the series: Antiviral activity against nelfinavir-resistant HIV1 in MT4 cells assessed as inhibition of p24 Gag protein expression by MTT assay. Type of series: functional, organism-based. The conditions noted are these: Human immunodeficiency virus 1, MT4. The method, boiled down:
as §1

Series [14] concerns Human immunodeficiency virus 1. Description: Antiviral activity against atazanavir-resistant HIV1 in MT4 cells assessed as inhibition of p24 Gag protein expression by MTT assay. The series is classed as functional, organism-based. The conditions noted are these: Human immunodeficiency virus 1, MT4. The method, boiled down: as §1
Series [15] has as its system Human immunodeficiency virus 1. Nature of the series: Antiviral activity against amprenavir-resistant HIV1 in MT4 cells assessed as inhibition of p24 Gag protein expression by MTT assay. The conditions noted are these: Human immunodeficiency virus 1, MT4. The series is classed as functional, organism-based. The procedure, abridged: as §1
Series [16] deals with Human immunodeficiency virus 1. Nature of the series: Antiviral activity against HIV1 GRL98065p40 in MT4 cells assessed as inhibition of p24 Gag protein expression by MTT assay. The series is classed as functional, organism-based. The conditions noted are these: Human immunodeficiency virus 1, MT4. The procedure, abridged:
as §1

Series [17] deals with Human immunodeficiency virus 1. Nature of the series: Antiviral activity against wild type HIV1 ERS104prc X4 in phytohemagglutininin-activated PBMCs assessed as inhibition of p24 Gag protein expression by MTT assay. Type of series: functional, organism-based. The procedure, abridged:
(§4)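 PHA-activated PBMCs (10^6/ml) infected with 50 TCID50s of each isolate and cultured with or without drug in 10-fold serial dilutions. The read-out was supernatant p24 Gag by chemiluminescent enzyme immunoassay. Assays were run in duplicate or triplicate, with one donor per experiment and three donors in total.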

For series [18], the system named is Human immunodeficiency virus 1. Description: Antiviral activity against HIV1 MDR/TM X4 in phytohemagglutininin-activated PBMCs assessed as inhibition of p24 Gag protein expression by MTT assay. Type of series: functional, organism-based. The method, boiled down:
as §2

The test system of series [19] is Human immunodeficiency virus 1. Description: Antiviral activity against HIV1 MDR/MM R5 in phytohemagglutininin-activated PBMCs assessed as inhibition of p24 Gag protein expression by MTT assay. Type of series: functional, organism-based. The procedure, abridged:
as §2

Series [20] concerns Human immunodeficiency virus 1. Description: Antiviral activity against HIV1 MDR/JSL R5 in phytohemagglutininin-activated PBMCs assessed as inhibition of p24 Gag protein expression by MTT assay. The series is classed as functional, organism-based. The procedure, abridged:
as §2

Series [21] has as its system Human immunodeficiency virus 1. Description: Antiviral activity against HIV1 MDR/B X4 in phytohemagglutininin-activated PBMCs assessed as inhibition of p24 Gag protein expression by MTT assay. Type of series: functional, organism-based. The procedure, abridged: as §2
The test system of series [22] is Human immunodeficiency virus 1. Description: Antiviral activity against HIV1 MDR/C X4 in phytohemagglutininin-activated PBMCs assessed as inhibition of p24 Gag protein expression by MTT assay. The series is classed as functional, organism-based. The method, boiled down: as §2
Series [23] relates to Human immunodeficiency virus 1. Description: Antiviral activity against HIV1 MDR/G X4 in phytohemagglutininin-activated PBMCs assessed as inhibition of p24 Gag protein expression by MTT assay. The series is classed as functional, organism-based. The procedure, abridged:
as §4

Series [24] deals with Human immunodeficiency virus 1. Description: Antiviral activity against saquinavir-resistant HIV1 in MT4 cells assessed as inhibition of p24 Gag protein expression by MTT assay. Type of series: functional, organism-based. The settings on record: Human immunodeficiency virus 1, MT4. The method, boiled down: as §1
The nature of series [25]: Cytotoxicity against human MT2 cells assessed as inhibition of p24 Gag protein expression by MTT assay. Type of series: cell-based.
Series [26] has as its system Human immunodeficiency virus 1. Description: Antiviral activity against lopinavir-resistant HIV1 in MT4 cells assessed as inhibition of p24 Gag protein expression by MTT assay. The series is classed as functional, organism-based. The conditions noted are these: Human immunodeficiency virus 1, MT4. The procedure, abridged: as §1
The subject of series [27] is Human immunodeficiency virus 1. Nature of the series: Antiviral activity against HIV1 BaL R5 subtype B in phytohemagglutininin-activated PBMCs assessed as inhibition of p24 Gag protein expression by MTT assay. Type of series: functional, organism-based. The method, boiled down: as §4

Regarding `CC(C)c1nc(CN(C)C(=O)N[C@H](C(=O)N[C@@H](Cc2ccccc2)C[C@H](O)[C@H](Cc2ccccc2)NC(=O)OCc2cncs2)C(C)C)cs1` [RITONAVIR], the pEC50 in [1] is 6.89; in series [2], 6.52; in series [3], 7.15; in series [4] it was 7.39; in series [5], 7.41; in series [6], 7.52. The pEC50 in series [7] was 7.27; in [8] it was 6.68; in series [9], 6.59; in [10], 7.48.
As for `CC(C)CN(C[C@@H](O)[C@H](Cc1ccccc1)NC(=O)O[C@H]1CO[C@H]2OCC[C@H]21)S(=O)(=O)c1ccc(N)cc1`, the pEC50 in series [11] was 7.74; in [12], 7.82; in series [13] it was 8.48; in [14], 8.47; in series [15], 6.48; in [1] it was 7.68. Also, the pEC50 in series [2] was 7.44; in [16], 6.68; in series [17], 8.42; in series [18], 8.37; in series [19], 7.80; in series [20] it was 7.57. Moreover, the pEC50 in series [21] is 7.40; in series [22] it was 8.05; in [23] it was 8.15; in [24], 8.24; in series [7], 8.41; in [8], 8.10. Further, in series [9], the pEC50 is 8.17. For the same compound, in series [25], the CC50 amounted to 83100 nM.
Take `CC(C)CN(C[C@@H](O)[C@H](Cc1ccccc1)NC(=O)O[C@H]1CCOC1)S(=O)(=O)c1ccc(N)cc1`: the negative logarithm of the EC50 (pEC50) in [11] is 6.55; in series [12], 6.77; in series [13] it was 7.22; in series [14] it was 6.70; in series [26] it was 6.51; in series [15] it was less than 6.00. Moreover, the pEC50 in [1] is 7.24; in [2], 6.48; in series [16], less than 6.00; in [17], 7.54; in [18] it was 6.52; in series [19], 6.32. Besides, the pEC50 in series [20] was 6.37; in [21], 6.44; in series [3] it was 7.34; in series [4] it was 7.57; in series [5], 7.48; in series [6] it was 7.68. For the same compound, the pEC50 in [24] is 6.48; in series [7] it was 7.44; in series [8] it was 6.60; in series [9], 6.24. Further, the CC50 in series [25] was more than 100000 nM.
With `Cc1c(O)cccc1C(=O)N[C@@H](CSc1ccccc1)[C@H](O)CN1C[C@H]2CCCC[C@H]2C[C@H]1C(=O)NC(C)(C)C`, the pEC50 in series [1] was 7.10; in [2] it was 6.57; in [3] it was 7.37; in series [4], 7.25; in series [27], 7.74; in [5], 7.43. In addition, the pEC50 in series [6] was 7.54; in [7], 7.49; in series [8] it was 7.52; in series [9] it was 6.62; in series [10], 7.48. The CC50 in [25] amounted to 8100 nM.
With `Cc1cccc(C)c1OCC(=O)N[C@@H](Cc1ccccc1)[C@@H](O)C[C@H](Cc1ccccc1)NC(=O)[C@H](C(C)C)N1CCCNC1=O` [LOPINAVIR], the pEC50 in series [1] was 7.47; in series [2], 7.22; in series [17], 8.15; in [3], 8.15; in series [27], 8.28; in series [5], 8.14. Also, the pEC50 in [6] was 8.48; in [7], 8.15; in [8] it was 8.59; in [9], 8.31. Besides, the CC50 in series [25] is more than 100000 nM.

As usually defined, the pEC50 is the negative decadic logarithm of the EC50, by convention in mol/L. Broadly, the CC50 is the concentration at which the toxic effect on the cells reaches its halfway point.
